Calls of active or inactive are those of the source. No cut-off for these calls is given here.
Experiments:
[1] = target: Cholinesterase (Equus caballus) (UniProt P81908); assay: Inhibition of horse serum BChE at 10 uM pretreated for 20 mins followed by butyrylthiocholine iodide substrate addition measured for 5 mins by Ellman's method relative to control
Summary of the method: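 Ellman colorimetric assay. BChE (0.9 U/mL stock in 0.1 M PB pH 8.0) with DTNB (3.3 mM stock in pH 7.0 PB plus NaHCO₃) and inhibitor (1×10^-4 to 1×10^-9 M, five to seven concentrations; or single 10 µM point) preincubated 20 min at 25 °C. Butyrylthiocholine iodide (0.05 mM stock) then added and absorbance read at 412 nm for 5.0 min. IC50 from nonlinear regression of log response curves, mean of ≥3 independent runs.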

Cholinesterase [2] = target: T1, Cholinesterase (Equus caballus, UniProt P81908); assay: Inhibition of horse serum BChE pretreated for 20 mins followed by butyrylthiocholine iodide substrate addition measured for 5 mins by Ellman's method
[3] = Neurotoxicity against human SH-SY5Y cells assessed as growth inhibition measured after 48 hrs by MTT assay; type: toxicity, cell-based; conditions: for GI50 at 48 h: SH-SY5Y cells; for growth inhibition (GI): sh-sy5y, 48 h
Summary of the method: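 SH-SY5Y grown in DMEM/10% FBS, then treated in reduced-serum (2% FBS) medium. Compounds from 20 mM DMSO stock, tested at 0.1-1000 µM for 48 h after 1-day attachment at ~5,000 cells/well. MTT 4 h, DMSO/ethanol solubilization, absorbance. Triplicate wells, % of untreated control. GI50 from dose-response.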

[4] = Neurotoxicity against human U87 cells assessed as growth inhibition measured after 48 hrs by MTT assay; type: toxicity, cell-based, U-87MG ATCC
Summary of the method: (§1)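 Cells kept in DMEM with 10% FBS, 2 mM L-glutamine, penicillin/streptomycin, 37 °C, 5% CO₂. Seeded ~5,000 cells/well, 1 day, then exposed to compound at 0.1-500 µM for 48 h. MTT 0.5% (w/v) added for 4 h, formazan dissolved in DMSO/ethanol 1:1, absorbance read. Triplicates, as % of untreated control. GI50 from concentration-response curves.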

[5] = Cytotoxicity against human MCF7 cells assessed as growth inhibition measured after 48 hrs by MTT assay; type: toxicity, cell-based; summary of the method: as §1
[6] = Hepatotoxicity against human HepG2 cells assessed as growth inhibition measured after 48 hrs by MTT assay; type: toxicity, cell-based; summary of the method: as §1
[7] = Neuroprotective activity against NMDA-induced toxicity in human SH-SY5Y cells assessed as cell viability at 0.5 uM incubated for 48 hrs by MTT assay relative to control; type: functional; conditions: read-out: Activity
Summary of the method: (§2)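 SH-SY5Y in DMEM with 2% FBS, seeded ~5,000 cells/well and grown 1 day. Co-exposed 48 h at 37 °C to NMDA (250 µM final) plus test compound. MTT (0.5% w/v) added for 4 h, formazan dissolved in DMSO/ethanol 1:1, absorbance read. Triplicates as % of untreated control, mean ± SEM; one-way ANOVA with Dunnett's test.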

Acetylcholinesterase [8] = target: Acetylcholinesterase (Electrophorus electricus, UniProt O42275); assay: Inhibition of electric eel AChE pretreated for 20 mins followed by acetylthiocholine iodide substrate addition measured for 5 mins by Ellman's method
Cholinesterase [9] = target: T1, Cholinesterase; assay: Competitive inhibition of horse serum BChE in presence of varying levels of butyrylthiocholine iodide substrate by Lineweaver-burk plot method
Summary of the method: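 Lineweaver-Burk fit (1/v vs 1/[S]) using fixed enzyme at 0.09 U×mL^-1, substrate varied 25−250 µM, run without inhibitor and with inhibitor at four concentrations spanning 0.5-5.0 nM.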

Acetylcholinesterase [10] = target: T2, Acetylcholinesterase (Homo sapiens, UniProt P22303); assay: Inhibition of human AChE at 10 uM pretreated for 20 mins followed by acetylthiocholine iodide substrate addition measured for 5 mins by Ellman's method relative to control
Summary of the method: (§3)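 Ellman colorimetric assay with DTNB (3.3 mM stock, pH 7.0 PB). Test compound (five to seven concentrations, 1×10^-4 to 1×10^-9 M; or single 10 µM point) preincubated with enzyme 20 min at 25 °C in 0.1 M PB pH 8.0. Rate followed at 412 nm for 5.0 min after adding thiocholine substrate (0.05 mM). IC50 by nonlinear regression, mean of ≥3 independent determinations.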

Cholinesterase [11] = target: Cholinesterase (Homo sapiens, UniProt P06276); assay: Inhibition of human BChE pretreated for 20 mins followed by butyrylthiocholine iodide substrate addition measured for 5 mins by Ellman's method; summary of the method: as §3
[12] = Neuroprotective activity against NMDA-induced toxicity in human SH-SY5Y cells assessed as cell viability at 5 uM incubated for 48 hrs by MTT assay relative to control; type: functional; conditions: read-out: Activity; summary of the method: as §2
Cholinesterase [13] = target: T1, Cholinesterase; assay: Stability assessed as horse serum BChE mediated compound hydrolysis at 300 x 10^-6M at pH 8 measured every 5 mins for 1 hr by UV-Vis spectra analysis; type: ADME; conditions: buffer, pH 8, 1 h, 300 µM
Acetylcholinesterase [14] = target: T2, Acetylcholinesterase; assay: Inhibition of human AChE pretreated for 20 mins followed by acetylthiocholine iodide substrate addition measured for 5 mins by Ellman's method; summary of the method: as §3
SH-SY5Y = assay: Neuroprotective activity against NMDA-induced toxicity in human SH-SY5Y cells assessed as increase in cell viability at 0.5 uM incubated for 48 hrs by MTT assay; type: functional, cell-based
Summary of the method: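 SH-SY5Y at ~5,000 cells/well in reduced-serum (2% FBS) medium co-exposed 48 h at 37 °C to NMDA (250 µM final) and compound. Viability by MTT, as % of NMDA-untreated cells. Mean ± SEM; one-way ANOVA with Dunnett's test, P < 0.05 significant.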

Cholinesterase [15] = target: T1, Cholinesterase; assay: Stability assessed as horse serum BChE mediated compound hydrolysis at 300 x 10^-7M at pH 8 measured every 5 mins for 1 hr by UV-Vis spectra analysis; type: ADME; conditions: buffer, pH 8, 1 h, 30 µM

T2 sequence (P22303 whole entry): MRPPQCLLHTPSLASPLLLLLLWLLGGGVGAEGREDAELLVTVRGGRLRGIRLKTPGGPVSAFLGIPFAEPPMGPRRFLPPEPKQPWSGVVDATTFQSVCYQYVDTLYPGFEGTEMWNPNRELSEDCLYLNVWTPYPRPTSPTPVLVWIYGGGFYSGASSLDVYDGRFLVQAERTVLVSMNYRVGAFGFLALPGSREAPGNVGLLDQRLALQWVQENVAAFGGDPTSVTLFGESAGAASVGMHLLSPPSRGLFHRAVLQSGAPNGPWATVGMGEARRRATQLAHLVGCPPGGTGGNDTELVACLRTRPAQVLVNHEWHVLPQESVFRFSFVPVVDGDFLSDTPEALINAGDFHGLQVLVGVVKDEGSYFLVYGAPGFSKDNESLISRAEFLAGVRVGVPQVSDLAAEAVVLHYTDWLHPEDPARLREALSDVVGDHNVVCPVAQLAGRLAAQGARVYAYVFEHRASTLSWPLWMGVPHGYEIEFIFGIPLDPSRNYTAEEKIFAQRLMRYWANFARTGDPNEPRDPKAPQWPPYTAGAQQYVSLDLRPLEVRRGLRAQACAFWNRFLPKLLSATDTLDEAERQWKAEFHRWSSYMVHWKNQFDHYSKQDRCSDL
T1 sequence (P81908 whole entry): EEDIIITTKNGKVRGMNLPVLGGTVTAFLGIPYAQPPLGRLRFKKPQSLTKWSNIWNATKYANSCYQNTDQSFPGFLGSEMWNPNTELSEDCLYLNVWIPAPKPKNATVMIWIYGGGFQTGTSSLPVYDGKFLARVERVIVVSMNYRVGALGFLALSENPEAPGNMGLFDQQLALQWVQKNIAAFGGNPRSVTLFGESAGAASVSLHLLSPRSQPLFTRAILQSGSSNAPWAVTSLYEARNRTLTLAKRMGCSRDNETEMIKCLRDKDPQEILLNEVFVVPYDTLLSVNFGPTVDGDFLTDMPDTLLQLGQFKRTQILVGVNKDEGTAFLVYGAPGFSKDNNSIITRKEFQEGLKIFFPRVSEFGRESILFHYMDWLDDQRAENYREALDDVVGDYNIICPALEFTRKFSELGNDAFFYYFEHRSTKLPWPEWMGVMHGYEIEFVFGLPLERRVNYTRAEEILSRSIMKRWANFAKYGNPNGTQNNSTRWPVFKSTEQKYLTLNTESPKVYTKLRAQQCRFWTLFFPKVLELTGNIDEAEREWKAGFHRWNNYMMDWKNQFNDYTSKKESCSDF
Chain of Cholinesterase (Equus caballus) (P81908 whole entry): as above
Chain of Acetylcholinesterase (Electrophorus electricus, UniProt O42275) (O42275 whole entry): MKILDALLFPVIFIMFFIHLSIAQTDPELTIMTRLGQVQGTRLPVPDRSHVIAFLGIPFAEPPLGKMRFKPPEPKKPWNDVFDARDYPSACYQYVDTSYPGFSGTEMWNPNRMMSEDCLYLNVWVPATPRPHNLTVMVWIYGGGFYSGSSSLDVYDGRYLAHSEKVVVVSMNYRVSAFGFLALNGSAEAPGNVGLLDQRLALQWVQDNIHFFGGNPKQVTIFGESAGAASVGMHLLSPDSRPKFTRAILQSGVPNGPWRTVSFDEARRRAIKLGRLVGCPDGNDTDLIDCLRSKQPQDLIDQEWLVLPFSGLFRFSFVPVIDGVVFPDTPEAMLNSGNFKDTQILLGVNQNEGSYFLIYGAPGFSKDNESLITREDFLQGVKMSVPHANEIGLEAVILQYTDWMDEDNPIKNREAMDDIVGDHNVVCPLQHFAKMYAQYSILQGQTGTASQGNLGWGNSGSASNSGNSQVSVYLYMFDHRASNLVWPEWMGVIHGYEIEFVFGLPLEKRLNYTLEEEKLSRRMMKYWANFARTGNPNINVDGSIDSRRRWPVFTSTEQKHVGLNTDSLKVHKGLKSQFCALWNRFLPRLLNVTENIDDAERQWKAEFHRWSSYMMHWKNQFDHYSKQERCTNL
Chain of Cholinesterase (Homo sapiens, UniProt P06276) (P06276 whole entry): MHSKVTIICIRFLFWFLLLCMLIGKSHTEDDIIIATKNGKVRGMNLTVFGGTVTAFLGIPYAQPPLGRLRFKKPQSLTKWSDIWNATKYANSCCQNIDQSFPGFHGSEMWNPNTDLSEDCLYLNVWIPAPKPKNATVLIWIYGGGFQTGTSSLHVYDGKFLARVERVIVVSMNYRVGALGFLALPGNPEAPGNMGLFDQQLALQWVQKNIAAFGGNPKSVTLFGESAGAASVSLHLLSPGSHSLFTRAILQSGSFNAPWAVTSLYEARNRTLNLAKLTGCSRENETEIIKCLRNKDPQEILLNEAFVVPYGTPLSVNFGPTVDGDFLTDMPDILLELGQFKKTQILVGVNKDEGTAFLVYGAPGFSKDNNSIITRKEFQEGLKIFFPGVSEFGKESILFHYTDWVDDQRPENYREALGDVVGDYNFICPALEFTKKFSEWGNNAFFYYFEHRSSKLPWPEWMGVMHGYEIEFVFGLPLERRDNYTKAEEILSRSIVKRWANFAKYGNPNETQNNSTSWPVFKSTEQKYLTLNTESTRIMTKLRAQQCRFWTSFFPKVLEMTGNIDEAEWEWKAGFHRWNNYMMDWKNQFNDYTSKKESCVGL

Compound `O=C1NCCCc2c1c1ccccc1n2Cc1ccccc1` has an inhibition [1] of 25%.
For `Cl.c1ccc(CCn2c3c(c4ccccc42)CNCCC3)cc1`, the IC50 (Cholinesterase [2]) was 1.14 µM, the GI50 at 48 h [3] was 5.6 µM and the “growth inhibition (GI)” value [3] was “Dose-dependent effect”. For the same compound, the GI50 at 48 h [4] was 41 µM, the GI50 at 48 h [5] was 28 µM and the GI50 at 48 h [6] was 25 µM. It also gave a viability at 0.5 µM [7] of 76%.
`CCOC(=O)NCCCn1c2c(c3ccccc31)C(=O)NCCC2` showed an IC50 (Acetylcholinesterase [8]) of 110 µM and an IC50 (Cholinesterase [2]) of 15 µM.
`O=C1NCCCc2c1c1ccccc1n2CCc1cccc(F)c1` gave an IC50 (Cholinesterase [2]) of 0.0015 µM, a Ki (Cholinesterase [9]) of 0.0007 µM and an inhibition (Acetylcholinesterase [10]) of 6%. The IC50 (Cholinesterase [11]) was 0.0018 µM, the GI50 at 48 h [3] was 2.61 µM and the “growth inhibition (GI)” value [3] was “Dose-dependent effect”. The GI50 at 48 h [4] was 162 µM, the GI50 at 48 h [5] was 162 µM and the GI50 at 48 h [6] was 159 µM. For the same compound, the viability at 0.5 µM [7] was 70%.
Compound `CCOC(=O)CCCn1c2c(c3ccccc31)C(=O)NCCC2` has an IC50 (Acetylcholinesterase [8]) of 60 µM and an IC50 (Cholinesterase [2]) of 25.7 µM.
With `O=C1NCCCc2c1c1ccccc1n2CCc1ccccc1` the viability at 5 µM [12] was 76.9%, the IC50 (Acetylcholinesterase [8]) was 20 µM and the IC50 (Cholinesterase [2]) was 0.024 µM. For the same compound, the Stability (Cholinesterase [13]) was “Stable”, the IC50 (Acetylcholinesterase [14]) was 12.6 µM and the IC50 (Cholinesterase [11]) was 0.013 µM. For the same compound, the GI50 at 48 h [3] was 138 µM, the “growth inhibition (GI)” value [3] was “Dose-dependent effect” and the GI50 at 48 h [4] was 288 µM. For the same compound, the GI50 at 48 h [5] was 170 µM, the GI50 at 48 h [6] was 120 µM and the Activity (SH-SY5Y) was “Active”.
`O=C1NCCCc2c1c1ccccc1n2CCc1ccc(F)cc1` gave a viability at 5 µM [12] of 76.6%, an IC50 (Cholinesterase [2]) of 0.23 µM and an IC50 (Acetylcholinesterase [14]) of 10 µM. The IC50 (Cholinesterase [11]) was 5 µM, the GI50 at 48 h [3] was 251 µM and the “growth inhibition (GI)” value [3] was “Dose-dependent effect”. It also gave a GI50 at 48 h [4] greater than 500 µM, a GI50 at 48 h [5] greater than 500 µM and a GI50 at 48 h [6] of 230 µM.
`CN1CCCc2c(c3ccccc3n2CCc2ccccc2)C1=O` showed an IC50 (Acetylcholinesterase [8]) of 44.8 µM and an inhibition [1] of 10%.
Compound `O=C1CCCc2c1c1ccccc1n2CCc1ccccc1` has an IC50 (Acetylcholinesterase [8]) of 10 µM and an IC50 (Cholinesterase [2]) of 10 µM.
With `CC12CC3CC(C)(C1)CC(N)(C3)C2` [MEMANTINE] the viability at 5 µM [12] was 68%, the GI50 at 48 h [3] was 145 µM and the “growth inhibition (GI)” value [3] was “Dose-dependent effect”.
For `CC(=O)OCCCCn1c2c(c3ccccc31)C(=O)NCCC2`, the IC50 (Cholinesterase [2]) was 10.7 µM.
`O=C1NCCCc2c1c1cc(F)ccc1n2CCc1ccccc1` showed an IC50 (Cholinesterase [2]) of 0.028 µM.
For `O=C1NCCCc2c1c1ccccc1n2CCc1cccc(Cl)c1`, the IC50 (Cholinesterase [2]) was 0.065 µM.
For `O=C1CCCc2c(c3ccccc3n2CCc2ccccc2)N1`, the inhibition [1] was 25% and the Stability (Cholinesterase [15]) was “Stable”.
Compound `O=c1[nH]cc(F)c(=O)[nH]1` [FLUOROURACIL] has a GI50 at 48 h [4] of 13 µM, a GI50 at 48 h [5] of 4.5 µM and a GI50 at 48 h [6] of 7 µM.
Work on `Cc1ccc(CCn2c3c(c4ccccc42)C(=O)NCCC3)cc1` yielded an IC50 (Cholinesterase [2]) of 68.2 µM.
Compound `CCCNC(=O)c1cn(CCc2ccccc2)c2ccccc12` has an IC50 (Acetylcholinesterase [8]) of 10.3 µM and an IC50 (Cholinesterase [2]) of 12.6 µM.
In the case of `O/N=C1\CCCc2c1c1ccccc1n2CCc1ccccc1`, the inhibition [1] is reported as 5%.
With `O=C1NCCCc2c1c1ccccc1n2CCCc1ccccc1` the inhibition [1] was 20%.
Compound `CC(C)CCn1c2c(c3ccccc31)C(=O)NCCC2` has an IC50 (Acetylcholinesterase [8]) of 100 µM and an IC50 (Cholinesterase [2]) of 22.3 µM.
Compound `O=C1NCCCc2c1c1ccccc1n2CCc1ccc(Cl)cc1` has an IC50 (Cholinesterase [2]) of 1.9 µM.

— ChEMBL document CHEMBL3877261, “New azepino[4,3-b]indole derivatives as nanomolar selective inhibitors of human butyrylcholinesterase showing protective effects against NMDA-induced neurotoxicity” (Eur J Med Chem, 2017)
